Data taken from ChEMBL document CHEMBL4382192, “Discovery of a potent dual ALK and EGFR T790M inhibitor” (Eur J Med Chem, 2017).

Tests used:
[1] = system: Tyrosine-protein kinase ABL1 (Homo sapiens), P00519 [M351T]; experiment: Binding affinity to human phosphorylated ABL1 M351T mutant (S229 to K512 residues) expressed in mammalian expression system assessed as residual binding level at 1 uM by Kinomescan method relative to control
Procedure, shortened: (§1)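 Kinome-wide selectivity panel run by the KINOMEscan method, with the test compound at a single concentration of 1 μM. Wild-type and mutant kinases were profiled in the same screen.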

[2] = target: ALK tyrosine kinase receptor (Homo sapiens, UniProt Q9UM73); experiment: Binding affinity to wild-type human partial length ALK (I1088 to E1409 residues) expressed in mammalian expression system assessed as residual binding level at 1 uM by Kinomescan method relative to control
[3] = system: ALK tyrosine kinase receptor (Homo sapiens), Q9UM73 [L1196M]; experiment: Binding affinity to wild-type human partial length ALK L1196M mutant (I1088 to E1409 residues) expressed in mammalian expression system assessed as residual binding level at 1 uM by Kinomescan method relative to control
[4] = target: NUAK family SNF1-like kinase 1 (Homo sapiens) (UniProt O60285); experiment: Binding affinity to wild-type human partial length ARK5 (E25 to I332 residues) expressed in bacterial expression system assessed as residual binding level at 1 uM by Kinomescan method relative to control
[5] = target: Calcium/calmodulin-dependent protein kinase type II subunit gamma (Homo sapiens) (UniProt Q13555); experiment: Binding affinity to wild-type human partial length CAMK2G (R9 to A303 residues) expressed in bacterial expression system assessed as residual binding level at 1 uM by Kinomescan method relative to control
Calcium/calmodulin-dependent protein kinase type II subunit gamma (Homo sapiens), sequence (Q13555 whole entry, the tested form may be a part, canonical isoform): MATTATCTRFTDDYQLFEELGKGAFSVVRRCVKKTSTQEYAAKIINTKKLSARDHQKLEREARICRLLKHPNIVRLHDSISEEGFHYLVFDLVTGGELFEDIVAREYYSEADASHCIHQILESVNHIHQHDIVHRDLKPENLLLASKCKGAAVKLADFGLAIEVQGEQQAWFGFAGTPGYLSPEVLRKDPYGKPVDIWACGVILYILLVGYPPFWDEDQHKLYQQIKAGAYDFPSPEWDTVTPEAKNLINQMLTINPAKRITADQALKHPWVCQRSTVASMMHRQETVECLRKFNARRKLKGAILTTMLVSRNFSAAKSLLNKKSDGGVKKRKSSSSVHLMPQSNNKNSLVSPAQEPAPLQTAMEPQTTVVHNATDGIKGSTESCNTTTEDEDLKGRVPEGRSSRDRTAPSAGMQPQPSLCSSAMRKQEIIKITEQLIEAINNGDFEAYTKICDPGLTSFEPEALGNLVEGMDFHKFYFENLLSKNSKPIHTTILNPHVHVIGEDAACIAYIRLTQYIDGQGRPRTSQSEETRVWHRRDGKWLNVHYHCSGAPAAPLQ

[6] = target: Casein kinase I isoform alpha-like (Homo sapiens) (UniProt Q8N752); experiment: Binding affinity to wild-type human full length CSNK1A1L (M1 to N337 residues) expressed in bacterial expression system assessed as residual binding level at 1 uM by Kinomescan method relative to control
[7] = target: Casein kinase I isoform epsilon (Homo sapiens) (UniProt P49674); experiment: Binding affinity to wild-type human full length CSNK1E (M1 to K416 residues) expressed in bacterial expression system assessed as residual binding level at 1 uM by Kinomescan method relative to control
Casein kinase I isoform epsilon (Homo sapiens), sequence (P49674 whole entry, looked up, the tested form may be a part, canonical isoform): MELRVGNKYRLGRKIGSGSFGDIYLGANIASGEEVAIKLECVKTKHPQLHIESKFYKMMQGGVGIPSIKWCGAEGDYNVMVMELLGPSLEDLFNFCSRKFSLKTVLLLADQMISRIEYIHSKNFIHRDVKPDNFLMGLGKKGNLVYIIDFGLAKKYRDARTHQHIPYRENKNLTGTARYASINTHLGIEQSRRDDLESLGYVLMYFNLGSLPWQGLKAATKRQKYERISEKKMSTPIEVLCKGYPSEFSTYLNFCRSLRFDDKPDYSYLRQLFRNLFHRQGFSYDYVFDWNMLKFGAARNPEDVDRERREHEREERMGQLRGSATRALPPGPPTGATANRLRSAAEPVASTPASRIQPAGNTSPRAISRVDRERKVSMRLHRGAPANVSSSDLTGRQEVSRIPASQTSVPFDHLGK

[8] = target: Epidermal growth factor receptor (Homo sapiens) (UniProt P00533); experiment: Binding affinity to wild-type human partial length EGFR (R669 to V1011 residues) expressed in bacterial expression system assessed as residual binding level at 1 uM by Kinomescan method relative to control
[9] = system: Epidermal growth factor receptor (Homo sapiens), P00533 [UNDEFINED MUTATION]; experiment: Binding affinity to human partial length EGFR S752-I759del mutant expressed in bacterial expression system assessed as residual binding level at 1 uM by Kinomescan method relative to control; procedure, shortened: as §1
[10] = system: Receptor-type tyrosine-protein kinase FLT3 (Homo sapiens), P36888 [UNDEFINED MUTATION]; experiment: Binding affinity to human partial length FLT3 ITD/F691L double mutant expressed in bacterial expression system assessed as residual binding level at 1 uM by Kinomescan method relative to control; procedure, shortened: as §1
[11] = target: Tyrosine-protein kinase ITK/TSK (Homo sapiens) (UniProt Q08881); experiment: Binding affinity to wild-type human partial length ITK (R335 to L620 residues) expressed in bacterial expression system assessed as residual binding level at 1 uM by Kinomescan method relative to control
Tyrosine-protein kinase ITK/TSK (Homo sapiens), sequence (Q08881 whole entry, the tested form may be a part): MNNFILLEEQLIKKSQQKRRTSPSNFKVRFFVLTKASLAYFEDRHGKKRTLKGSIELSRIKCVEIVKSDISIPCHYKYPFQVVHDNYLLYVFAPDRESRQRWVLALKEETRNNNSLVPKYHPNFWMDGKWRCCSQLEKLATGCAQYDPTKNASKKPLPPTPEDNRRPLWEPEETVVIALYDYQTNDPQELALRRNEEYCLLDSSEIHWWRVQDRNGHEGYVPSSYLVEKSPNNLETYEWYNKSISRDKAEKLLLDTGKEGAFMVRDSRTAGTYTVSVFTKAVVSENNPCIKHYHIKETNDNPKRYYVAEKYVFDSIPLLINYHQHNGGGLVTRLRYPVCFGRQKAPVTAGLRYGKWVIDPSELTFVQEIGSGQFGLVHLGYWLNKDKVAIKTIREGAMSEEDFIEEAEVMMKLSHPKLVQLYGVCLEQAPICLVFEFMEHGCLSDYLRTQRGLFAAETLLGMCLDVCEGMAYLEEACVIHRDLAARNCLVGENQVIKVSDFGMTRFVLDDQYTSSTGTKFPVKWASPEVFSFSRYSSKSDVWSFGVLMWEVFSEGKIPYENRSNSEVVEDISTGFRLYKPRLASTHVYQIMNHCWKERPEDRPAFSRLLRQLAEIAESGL

[12] = system: Mast/stem cell growth factor receptor Kit (Homo sapiens), P10721 [D816V]; experiment: Binding affinity to human partial length KIT D816V mutant (I571 to D952 residues) expressed in bacterial expression system assessed as residual binding level at 1 uM by Kinomescan method relative to control; procedure, shortened: as §1
Mast/stem cell growth factor receptor Kit (Homo sapiens), P10721 [D816V], sequence (P10721 whole entry D816V, the tested form may be a part): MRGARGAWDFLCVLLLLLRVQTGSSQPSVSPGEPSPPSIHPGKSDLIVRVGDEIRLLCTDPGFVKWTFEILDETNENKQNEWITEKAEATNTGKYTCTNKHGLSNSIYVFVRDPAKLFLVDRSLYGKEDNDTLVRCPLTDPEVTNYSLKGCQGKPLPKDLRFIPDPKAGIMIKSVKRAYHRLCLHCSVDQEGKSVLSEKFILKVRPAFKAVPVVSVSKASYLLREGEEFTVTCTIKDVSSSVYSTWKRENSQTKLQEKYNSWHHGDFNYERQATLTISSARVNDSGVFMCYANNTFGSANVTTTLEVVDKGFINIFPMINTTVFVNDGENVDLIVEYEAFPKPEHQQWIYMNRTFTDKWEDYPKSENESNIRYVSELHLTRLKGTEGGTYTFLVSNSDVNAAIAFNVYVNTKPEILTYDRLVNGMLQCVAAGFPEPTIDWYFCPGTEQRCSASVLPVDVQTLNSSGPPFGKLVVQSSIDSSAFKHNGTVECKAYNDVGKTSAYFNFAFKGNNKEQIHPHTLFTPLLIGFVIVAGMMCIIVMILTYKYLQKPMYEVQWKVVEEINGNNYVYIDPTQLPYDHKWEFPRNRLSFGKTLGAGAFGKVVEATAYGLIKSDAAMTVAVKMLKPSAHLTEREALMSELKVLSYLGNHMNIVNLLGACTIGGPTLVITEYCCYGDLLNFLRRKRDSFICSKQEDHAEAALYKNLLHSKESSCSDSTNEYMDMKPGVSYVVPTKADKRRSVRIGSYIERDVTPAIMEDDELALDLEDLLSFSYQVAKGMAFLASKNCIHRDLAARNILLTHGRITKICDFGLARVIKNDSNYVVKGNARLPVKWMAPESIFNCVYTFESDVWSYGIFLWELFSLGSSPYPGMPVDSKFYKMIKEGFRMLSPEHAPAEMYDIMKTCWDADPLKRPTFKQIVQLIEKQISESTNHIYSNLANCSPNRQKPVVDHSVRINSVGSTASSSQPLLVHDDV

[13] = system: Leucine-rich repeat serine/threonine-protein kinase 2 (Homo sapiens), Q5S007 [G2019S]; experiment: Binding affinity to human partial length LRRK2 G2019S mutant (H970 to E2527 residues) expressed in mammalian expression system assessed as residual binding level at 1 uM by Kinomescan method relative to control; procedure, shortened: as §1
[14] = target: Mitogen-activated protein kinase kinase kinase 1 (Homo sapiens) (UniProt Q13233); experiment: Binding affinity to wild-type human partial length MAP3K1 (L1202 to W1512 residues) expressed in mammalian expression system assessed as residual binding level at 1 uM by Kinomescan method relative to control
[15] = target: Mitogen-activated protein kinase kinase kinase kinase 3 (Homo sapiens) (UniProt Q8IVH8); experiment: Binding affinity to wild-type human partial length MAP4K3 (M1 to D301 residues) expressed in bacterial expression system assessed as residual binding level at 1 uM by Kinomescan method relative to control
[16] = target: Serine/threonine-protein kinase PAK 5 (Homo sapiens) (UniProt Q9P286); experiment: Binding affinity to wild-type human partial length PAK7 (Y400 to H719 residues) expressed in bacterial expression system assessed as residual binding level at 1 uM by Kinomescan method relative to control
[17] = target: Phosphatidylinositol 4-phosphate 5-kinase type-1 alpha (Homo sapiens) (UniProt Q99755); experiment: Binding affinity to wild-type human full length PIP5K1A (M1 to H562 residues) expressed in bacterial expression system assessed as residual binding level at 1 uM by Kinomescan method relative to control
Phosphatidylinositol 4-phosphate 5-kinase type-1 alpha (Homo sapiens), sequence (Q99755 whole entry, the tested form may be a part): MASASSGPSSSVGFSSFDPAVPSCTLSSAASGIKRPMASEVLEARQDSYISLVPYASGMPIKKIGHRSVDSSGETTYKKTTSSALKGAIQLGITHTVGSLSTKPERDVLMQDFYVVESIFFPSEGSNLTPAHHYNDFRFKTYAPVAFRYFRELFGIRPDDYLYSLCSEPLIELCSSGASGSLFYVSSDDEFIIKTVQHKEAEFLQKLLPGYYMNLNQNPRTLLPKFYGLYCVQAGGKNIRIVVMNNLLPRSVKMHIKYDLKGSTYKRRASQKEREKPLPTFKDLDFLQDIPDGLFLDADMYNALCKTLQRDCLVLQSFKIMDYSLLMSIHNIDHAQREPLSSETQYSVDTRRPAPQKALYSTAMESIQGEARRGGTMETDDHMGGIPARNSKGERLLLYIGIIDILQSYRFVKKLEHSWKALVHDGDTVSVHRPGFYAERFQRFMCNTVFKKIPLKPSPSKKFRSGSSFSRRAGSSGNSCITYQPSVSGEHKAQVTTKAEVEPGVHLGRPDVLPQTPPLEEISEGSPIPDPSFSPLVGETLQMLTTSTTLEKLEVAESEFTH

[18] = target: cAMP-dependent protein kinase catalytic subunit beta (Homo sapiens) (UniProt P22694); experiment: Binding affinity to wild-type human full length PKAC-beta (M1 to F351 residues) expressed in bacterial expression system assessed as residual binding level at 1 uM by Kinomescan method relative to control
Procedure, shortened: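 Single-point kinome-wide KINOMEscan binding panel, test compound at 1 μM, run by the provider's standard protocol.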

[19] = target: SNF-related serine/threonine-protein kinase (Homo sapiens) (UniProt Q9NRH2); experiment: Binding affinity to wild-type human partial length SNRK (M1 to E339 residues) expressed in mammalian expression system assessed as residual binding level at 1 uM by Kinomescan method relative to control
SNF-related serine/threonine-protein kinase (Homo sapiens), sequence (Q9NRH2 whole entry, the tested form may be a part): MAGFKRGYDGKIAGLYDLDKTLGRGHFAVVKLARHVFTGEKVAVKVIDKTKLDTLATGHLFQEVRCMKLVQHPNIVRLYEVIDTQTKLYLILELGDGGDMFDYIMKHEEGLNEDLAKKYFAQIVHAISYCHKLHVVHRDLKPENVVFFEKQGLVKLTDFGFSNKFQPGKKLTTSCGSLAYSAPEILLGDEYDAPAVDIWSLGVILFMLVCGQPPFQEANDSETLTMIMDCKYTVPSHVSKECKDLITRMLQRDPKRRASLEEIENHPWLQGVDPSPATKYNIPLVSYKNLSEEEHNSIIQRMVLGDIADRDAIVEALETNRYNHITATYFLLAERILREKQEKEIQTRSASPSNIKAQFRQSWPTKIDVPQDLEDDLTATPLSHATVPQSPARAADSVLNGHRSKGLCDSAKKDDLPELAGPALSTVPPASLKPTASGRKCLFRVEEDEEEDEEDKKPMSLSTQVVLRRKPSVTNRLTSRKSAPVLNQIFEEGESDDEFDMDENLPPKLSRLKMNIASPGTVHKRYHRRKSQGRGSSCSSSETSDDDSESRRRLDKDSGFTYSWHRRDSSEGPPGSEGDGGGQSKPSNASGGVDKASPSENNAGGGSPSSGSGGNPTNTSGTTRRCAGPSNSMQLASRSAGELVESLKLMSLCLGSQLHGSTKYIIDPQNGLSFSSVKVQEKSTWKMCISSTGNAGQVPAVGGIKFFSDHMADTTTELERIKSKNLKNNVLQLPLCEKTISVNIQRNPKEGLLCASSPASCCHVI

[20] = target: TRAF2 and NCK-interacting protein kinase (Homo sapiens) (UniProt Q9UKE5); experiment: Binding affinity to wild-type human partial length TNIK (D4 to K311 residues) expressed in bacterial expression system assessed as residual binding level at 1 uM by Kinomescan method relative to control
[21] = target: Tyrosine-protein kinase TXK (Homo sapiens) (UniProt P42681); experiment: Binding affinity to wild-type human partial length TXK (L238 to W527 residues) expressed in bacterial expression system assessed as residual binding level at 1 uM by Kinomescan method relative to control
[22] = target: Serine/threonine-protein kinase 32C (Homo sapiens) (UniProt Q86UX6); experiment: Binding affinity to wild-type human partial length YANK3 (M68 to G486 residues) expressed in bacterial expression system assessed as residual binding level at 1 uM by Kinomescan method relative to control
Serine/threonine-protein kinase 32C (Homo sapiens), sequence (Q86UX6 whole entry, the tested form may be a part): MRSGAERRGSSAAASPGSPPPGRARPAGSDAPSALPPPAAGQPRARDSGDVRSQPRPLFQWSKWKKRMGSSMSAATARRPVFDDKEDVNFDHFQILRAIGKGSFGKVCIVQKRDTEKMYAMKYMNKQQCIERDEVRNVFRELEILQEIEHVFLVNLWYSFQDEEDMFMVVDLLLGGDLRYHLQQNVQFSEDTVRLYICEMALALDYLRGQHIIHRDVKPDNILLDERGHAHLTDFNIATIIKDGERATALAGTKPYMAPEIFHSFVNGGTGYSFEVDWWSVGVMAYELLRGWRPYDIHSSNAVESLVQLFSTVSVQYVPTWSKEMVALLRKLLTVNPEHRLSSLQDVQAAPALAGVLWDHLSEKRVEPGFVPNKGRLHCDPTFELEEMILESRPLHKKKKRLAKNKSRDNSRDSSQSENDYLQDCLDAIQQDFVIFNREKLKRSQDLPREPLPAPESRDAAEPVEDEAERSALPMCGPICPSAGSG

CYP2C9 = CYP2C9 (Homo sapiens, UniProt P11712); experiment: Residual activity of CYP2C9 in human liver microsomes at 10 uM using tolbutamide 4-hydroxylase as substrate preincubated for 5 mins followed by NADPH addition measured after 15 mins by LC/MS/MS analysis relative to control; settings: probe tolbutamide (4-hydroxylation)
CYP2C9, sequence (P11712 whole entry): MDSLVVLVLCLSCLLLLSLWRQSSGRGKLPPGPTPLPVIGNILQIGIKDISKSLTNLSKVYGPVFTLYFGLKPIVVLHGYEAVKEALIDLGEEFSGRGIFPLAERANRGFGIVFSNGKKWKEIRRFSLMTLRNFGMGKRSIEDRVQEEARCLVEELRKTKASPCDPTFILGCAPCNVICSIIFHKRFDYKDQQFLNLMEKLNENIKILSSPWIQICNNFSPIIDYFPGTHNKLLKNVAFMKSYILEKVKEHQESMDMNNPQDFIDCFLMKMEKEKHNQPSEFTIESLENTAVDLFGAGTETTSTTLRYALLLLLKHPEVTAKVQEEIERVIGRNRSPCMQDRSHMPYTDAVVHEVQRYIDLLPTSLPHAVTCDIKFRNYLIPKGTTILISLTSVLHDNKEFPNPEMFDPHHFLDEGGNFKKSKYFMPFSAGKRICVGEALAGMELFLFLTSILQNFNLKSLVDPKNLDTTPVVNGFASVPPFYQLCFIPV

C=CC(=O)Nc1cc(Nc2ncc(Cl)c(Nc3ccccc3S(=O)(=O)C(C)C)n2)c(OC)cc1N(C)CCN(C)C was tested, and the Activity [1] was 9.5%, the Activity [2] was 0% and the Activity [3] was 0%. It also gave an Activity [4] of 8.1%, an Activity [5] of 26% and an Activity [6] of 86%. It also gave an Activity [7] of 100%, an Activity [8] of 0% and an Activity [9] of 2.4%. The Activity [10] was 3.6%, the Activity [11] was 0.1% and the Activity [12] was 26%. For the same molecule, the Activity [13] was 0.95%, the Activity [14] was 84% and the Activity [15] was 3.3%. The Activity [16] was 79%, the Activity [17] was 91% and the Activity [18] was 99%. For the same molecule, the Activity [19] was 72%, the Activity [20] was 61% and the Activity [21] was 0.65%. The Activity [22] was 13% and the Activity at […], 10 µM (CYP2C9) was 83%.
